INS-1E GSIS act = primary screen for activators of insulin secretion dependent on glucose, INS-1E cells, GLuc reporter luminescence; AID 743287; 0.61% of 370,000 active; activation, % at 16.6 µM; INS-1E GLuc reporter insulin secretion, 2-3 h;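 active = lowest replicate activation of at least 40%, so every replicate reaches that level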;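 note: 0% = median of neutral control wells and 100% = median of IBMX positive control wells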
Rtt109 Vps75 = inhibitors of Candida albicans Rtt109/Vps75 histone acetyltransferase. Q5AAJ8. 0.16% of 330,000 active. inhibition, % at 34.9 µM. purified Rtt109/Vps75, ThioGlo CoA-SH fluorescence, 4 h;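 active = inhibition of at least 50% in every replicate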
Target sequence (Q5AAJ8 whole entry, looked up): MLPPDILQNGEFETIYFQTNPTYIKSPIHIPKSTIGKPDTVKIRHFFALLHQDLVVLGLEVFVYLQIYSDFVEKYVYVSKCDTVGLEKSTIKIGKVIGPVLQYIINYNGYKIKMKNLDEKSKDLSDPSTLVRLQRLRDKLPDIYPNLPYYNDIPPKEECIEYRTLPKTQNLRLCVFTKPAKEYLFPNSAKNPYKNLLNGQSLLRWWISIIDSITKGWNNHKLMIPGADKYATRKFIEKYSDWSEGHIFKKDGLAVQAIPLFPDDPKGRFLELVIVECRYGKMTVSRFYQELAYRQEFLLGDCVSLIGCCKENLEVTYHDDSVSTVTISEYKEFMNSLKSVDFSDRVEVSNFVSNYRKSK
HIV Env fusion = blocks HIV Env-driven cell-cell fusion. HeLa-JRFL Env/CEM21 cell fusion, luciferase. inhibition, % at 12.3 µM. 1.1% of 360,000 active. AID 651610;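 active = mean replicate inhibition score of at least 50 and every replicate individually at or above 50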;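 note: 0% = plate neutral controls and 100% = maraviroc near 300 nM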
miR122 inh = miR-122 inhibition in Huh7 cells; Huh7 miR-122 Renilla luciferase sensor, 48 h; neutral wells = 0, positive control = 100; activation (reporter increase), % at 12.5 µM; 0.3% of 340,000 active; AID 602342;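 active = mean replicate activation score at least 90 and every replicate individually at or above 90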;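 note: higher luciferase means less miR-122 activity so hits act as miR-122 inhibitors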
dFosB activator = mouse delta FosB homodimer activation; P13346; purified delta FosB, TAMRA-CDK5 oligo fluorescence polarization; percent of positive-control signal above neutral wells; activation, % at 25 µM; 0.99% of 340,000 active; AID 493131;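 active = mean activation above about 17%, with every replicate also reaching it, limit read from the data, passing the limit was not always enough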
Cneo AK release = causes C. neoformans cell lysis. 0.2% of 360,000 active. lysis activity, % at 15 µM. adenylate kinase release luminescence, 4 h; normalised: neutral wells 0, clomiphene wells 100;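 active = mean lysis activity across replicates of at least 80%, whatever share of replicates individually reach that level; inactive = mean lysis activity below 80%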
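Assay system: Cryptococcus neoformans yeast cells / Dosing: single-point compound dose / Timing: 4 h at 37 °C static, read 1 h later / Measured by: luminescence of released adenylate kinase using an AK detection reagent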
* = called active by the depositor; [ ] = another dose, or the depositor's remark. The list is not random: actives were taken first. Their share in the collection is about 2.4%.

`O=C(Cn1cnc2ccccc2c1=O)Nc1nnc(C2CC2)s1` gave INS-1E GSIS act 10, Rtt109 Vps75 -4, HIV Env fusion 3, miR122 inh 0, dFosB activator 8 and Cneo AK release 1.
Screening CCOC(=O)CCCCCC(=O)Nc1ccc2c(c1)C(=O)N([C@@H](C)CO)C[C@H](C)[C@H](CN(C)S(=O)(=O)c1ccc(F)cc1)O2 returned INS-1E GSIS act -13.
Screening COc1cc(CNCc2ccc(C)cc2)cc(OC)c1OC returned INS-1E GSIS act -13, Rtt109 Vps75 51*, HIV Env fusion 27, miR122 inh 0, dFosB activator -5 and Cneo AK release 0.
Screening Nc1ccn([C@H]2C[C@H](O)[C@@H](CO)O2)c(=O)n1 returned INS-1E GSIS act 0, Rtt109 Vps75 5, HIV Env fusion -5, miR122 inh 2, dFosB activator 0 and Cneo AK release 2.
`OCC1OC(n2cnc3c(NCc4ccco4)ncnc32)C(O)C1O` (stereo not given) gave Rtt109 Vps75 -4, HIV Env fusion 70* and dFosB activator -18.
For C[C@H](CO)N1C[C@H](C)[C@@H](CN(C)Cc2ccc(Oc3ccccc3)cc2)Oc2ccc(NC(=O)Nc3ccc4c(c3)OCO4)cc2C1=O the results were INS-1E GSIS act -29, HIV Env fusion 32[16.7 µM], miR122 inh -1[16.7 µM] and Cneo AK release 101*.
O=C(NCC(=O)N1CCN(c2ncccn2)CC1)c1ccccc1OC(F)F was read as INS-1E GSIS act -2, Rtt109 Vps75 -1, HIV Env fusion 86*, miR122 inh -5, dFosB activator -2 and Cneo AK release 13.
`CO[C@H]1CN(C)C(=O)c2ccc(NC(=O)c3ccccc3)cc2OC[C@H](C)NC[C@@H]1C` gave INS-1E GSIS act 21.
COc1ccc(CCNC(=O)CCc2nc3ccccc3[nH]2)cc1OC was read as INS-1E GSIS act 90*, Rtt109 Vps75 -2, HIV Env fusion 3, miR122 inh -3, dFosB activator -13 and Cneo AK release 0.
`COc1ccc(Cl)cc1NC(=O)CN(C1CCCCC1)S(C)(=O)=O` gave Rtt109 Vps75 18, HIV Env fusion 125*, miR122 inh 2, dFosB activator -4 and Cneo AK release 0.
For COC(=O)CC1(C(=O)OC)Oc2ccc(Br)cc2C(=O)N1c1cccc(Cl)c1Cl (stereo not given) the results were INS-1E GSIS act -1, Rtt109 Vps75 3, HIV Env fusion 65* and dFosB activator -6.
For CC(C)(C)NC(=O)Cn1c(-c2nonc2N)nc2ccccc21 the results were Rtt109 Vps75 -7, miR122 inh 9, dFosB activator -4 and Cneo AK release 0.
Screening CNC[C@@H]1OCCCC[C@H](C)Oc2ccc(NC(=O)c3ccccc3)cc2C(=O)N([C@H](C)CO)C[C@H]1C returned INS-1E GSIS act 13, HIV Env fusion -17[16.7 µM], miR122 inh 1[16.7 µM] and Cneo AK release -1.
Screening C/C=C/c1ccc2c(c1)O[C@H](CN(C)C(=O)c1ccc(F)cc1)[C@H](C)CN([C@H](C)CO)S2(=O)=O returned INS-1E GSIS act -1, HIV Env fusion -25[16.7 µM], miR122 inh -1[16.7 µM] and Cneo AK release -13.
For O=S(=O)(NCCC1=CCCCC1)c1ccccc1Cl the results were INS-1E GSIS act -11, Rtt109 Vps75 10, miR122 inh inconclusive, dFosB activator -6 and Cneo AK release -1.
O=C(N[C@@H]1CC[C@@H](CC(=O)N2CCc3ccccc3C2)O[C@H]1CO)C1CCOCC1 was read as INS-1E GSIS act -8, HIV Env fusion 8[16.7 µM], miR122 inh -14[16.7 µM] and Cneo AK release -3.
`Cc1cc(C)nc(Nc2nc(C(N)CCc3ccccc3)cs2)n1` (stereo not given) gave INS-1E GSIS act -13, HIV Env fusion 74*, miR122 inh 3 and Cneo AK release 1.
`CC(C)NC(=O)N1CCCCN2[C@H](CO)[C@@H](c3ccc(C#Cc4ccccc4F)cc3)[C@H]2C1` gave INS-1E GSIS act 1, miR122 inh 0[16.7 µM] and Cneo AK release 5.
`CC(=O)N(C)C[C@H]1Oc2ccccc2C(=O)N(C)C[C@@H]1C` gave INS-1E GSIS act 18.
`CCOC(=O)C1=C[C@@H](C(C)(C)C)N(S(=O)(=O)c2ccc([N+](=O)[O-])cc2)[C@H]1c1cccc(Cl)c1` gave INS-1E GSIS act -1 and HIV Env fusion 71*.
Screening Cc1ccc(-n2nc3c(c2NC(=O)C2CC2)CS(=O)(=O)C3)cc1 returned INS-1E GSIS act 57*, Rtt109 Vps75 -20, HIV Env fusion -11, miR122 inh -5, dFosB activator -4 and Cneo AK release 6.
`CN1CCN(C(=O)c2cc(-c3cccc(Cl)c3)on2)CC1` gave INS-1E GSIS act -4, Rtt109 Vps75 1, HIV Env fusion -70, miR122 inh 3, dFosB activator -4 and Cneo AK release 1.
CCOc1ccc(C(=O)N/N=C/c2cc(Cl)ccc2[N+](=O)[O-])cc1 was read as INS-1E GSIS act 92*, Rtt109 Vps75 11, HIV Env fusion -12 and dFosB activator -1.
For CCOc1ccc(NCc2nnc(SCc3ccccc3Cl)n2-c2ccccc2)cc1 the results were Rtt109 Vps75 -1, HIV Env fusion 82*, miR122 inh 2, dFosB activator -13 and Cneo AK release -2.
Screening Cc1ccc(C)c(NC(=O)C2CCCN(S(=O)(=O)c3ccc4[nH]c(=O)ccc4c3)C2)c1 (stereo not given) returned INS-1E GSIS act 10, Rtt109 Vps75 -3, HIV Env fusion 24, miR122 inh -2, dFosB activator 6 and Cneo AK release 0.
For Cc1cc(N/N=C/c2ccc(O)c(C)c2O)nc(-c2ccccc2O)n1 the results were INS-1E GSIS act 3, Rtt109 Vps75 -11, HIV Env fusion -36, miR122 inh 101*, dFosB activator 2 and Cneo AK release -2.
`C/C=C/c1ccc2c(c1)O[C@@H](CN(C)CC1CCOCC1)[C@H](C)CN([C@@H](C)CO)S2(=O)=O` gave INS-1E GSIS act 0, HIV Env fusion -7[16.7 µM], miR122 inh 0[16.7 µM] and Cneo AK release 4.

From PubChem BioAssay
